Experimental data published in ChEMBL document CHEMBL1131294, “Universal template approach to drug design: polyamines as selective muscarinic receptor antagonists” (J Med Chem, 1998).

Columns and labels:
[1] = biological target: T1, Muscarinic acetylcholine receptor M1 (Rattus norvegicus, UniProt P08482); assay: Binding affinity for rat cortex Muscarinic acetylcholine receptor M1
T1 sequence (P08482 whole entry): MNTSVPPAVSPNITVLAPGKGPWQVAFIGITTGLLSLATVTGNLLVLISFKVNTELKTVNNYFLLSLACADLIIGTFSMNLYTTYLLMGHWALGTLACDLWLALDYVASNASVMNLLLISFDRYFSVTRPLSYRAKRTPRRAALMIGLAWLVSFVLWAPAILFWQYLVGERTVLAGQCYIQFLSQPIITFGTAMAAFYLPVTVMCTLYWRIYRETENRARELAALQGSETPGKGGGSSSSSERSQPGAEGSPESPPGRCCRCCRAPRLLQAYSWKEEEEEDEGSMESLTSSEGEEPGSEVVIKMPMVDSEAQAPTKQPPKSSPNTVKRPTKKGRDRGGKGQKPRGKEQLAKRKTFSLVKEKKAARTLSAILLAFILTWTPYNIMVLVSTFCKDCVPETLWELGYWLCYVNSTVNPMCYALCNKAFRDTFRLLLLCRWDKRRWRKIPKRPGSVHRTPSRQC
Summary of the method: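 Rat cerebral cortex homogenate (200 µg protein) competed against 5 nM [3H]pirenzepine. Incubation 2 h at 25 °C in 50 mM sodium phosphate pH 7.4 with 2 mM MgCl2 and 1% BSA. Nonspecific binding defined with 10 µM atropine. Filtration on PEI-soaked glass-fiber filters. Ki by Cheng-Prusoff; at least three experiments, each in triplicate.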

[2] = biological target: T2, Muscarinic acetylcholine receptor M4 (Rattus norvegicus, UniProt P08485); assay: […] to Muscarinic acetylcholine receptor M4
T2 sequence (P08485 whole entry): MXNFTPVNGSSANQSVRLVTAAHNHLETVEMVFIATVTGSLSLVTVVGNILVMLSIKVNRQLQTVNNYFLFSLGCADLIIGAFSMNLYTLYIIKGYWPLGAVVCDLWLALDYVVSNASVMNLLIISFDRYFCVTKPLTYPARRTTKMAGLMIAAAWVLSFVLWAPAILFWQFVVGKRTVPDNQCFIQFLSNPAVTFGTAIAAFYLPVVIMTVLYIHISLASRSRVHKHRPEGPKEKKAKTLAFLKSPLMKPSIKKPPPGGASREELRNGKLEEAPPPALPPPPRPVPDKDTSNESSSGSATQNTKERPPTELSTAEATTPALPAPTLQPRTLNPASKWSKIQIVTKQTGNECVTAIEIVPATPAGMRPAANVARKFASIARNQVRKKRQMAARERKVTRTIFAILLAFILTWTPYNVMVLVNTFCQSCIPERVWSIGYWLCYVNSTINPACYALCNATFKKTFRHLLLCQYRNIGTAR
Summary of the method: (§1)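 Competition against 0.7-0.8 nM [3H]NMS using homogenates of rat heart (M2) or submaxillary gland (M3), 500 µg protein each, or NG 108-15 cells (M4), 600 µg protein. Incubation 2 h at 25 °C in 50 mM sodium phosphate pH 7.4 with 2 mM MgCl2 and 1% BSA. Nonspecific binding defined with 10 µM atropine. Filtration; Ki by Cheng-Prusoff; at least three experiments, each in triplicate.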

[3] = biological target: Muscarinic acetylcholine receptor M3 (Cavia porcellus, UniProt Q8VH26); assay: Antagonist affinity evaluated against Muscarinic acetylcholine receptor M3 in isolated guinea pig longitudinal Ileum.; assay type: functional, tissue-based; conditions: read-out: pA2 (converted)
Summary of the method: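 Guinea pig left atria (M2, negative inotropism, electrically driven at 1 Hz) and ileum longitudinal muscle (M3, contraction). Agonist: arecaidine propargyl ester. Ileum: isotonic recording, at least 30 min equilibration. APE curves (0.01-0.5 µM) taken at 30-min intervals, the second curve serving as control. After 60 min antagonist incubation the curve was repeated. Dose ratios at agonist EC50, 3-6 antagonist concentrations, 4-6 replicates each; pA2 from Schild plots constrained to slope -1.0.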

[4] = biological target: Muscarinic acetylcholine receptor M3 (Rattus norvegicus, UniProt P08483); assay: Inhibition of [3H]NMS binding to rat submaxillary gland Muscarinic acetylcholine receptor M3; summary of the method: as §1
[5] = biological target: T3, Muscarinic acetylcholine receptor M2 (Rattus norvegicus, UniProt P10980); assay: Inhibition of [3H]NMS binding to rat heart Muscarinic acetylcholine receptor M2
T3 sequence (P10980 whole entry): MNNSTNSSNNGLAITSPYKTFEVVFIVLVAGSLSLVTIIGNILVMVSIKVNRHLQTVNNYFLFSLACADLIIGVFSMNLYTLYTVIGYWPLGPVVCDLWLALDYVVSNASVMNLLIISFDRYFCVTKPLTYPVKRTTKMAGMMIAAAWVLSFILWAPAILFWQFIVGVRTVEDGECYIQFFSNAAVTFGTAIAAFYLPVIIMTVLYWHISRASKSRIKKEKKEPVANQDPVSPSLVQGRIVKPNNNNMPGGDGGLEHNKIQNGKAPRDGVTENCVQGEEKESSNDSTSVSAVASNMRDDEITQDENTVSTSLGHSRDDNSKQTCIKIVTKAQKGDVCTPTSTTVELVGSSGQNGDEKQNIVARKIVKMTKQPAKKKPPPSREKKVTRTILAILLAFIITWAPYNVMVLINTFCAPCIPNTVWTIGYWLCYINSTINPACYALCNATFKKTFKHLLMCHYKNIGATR

[6] = biological target: Muscarinic acetylcholine receptor M2 (Cavia porcellus); assay: Antagonist affinity evaluated against Muscarinic acetylcholine receptor M2 in isolated guinea pig left atrium; conditions: read-out: pA2 (converted)

Sequence of Muscarinic acetylcholine receptor M3 (Cavia porcellus, UniProt Q8VH26) (Q8VH26 whole entry): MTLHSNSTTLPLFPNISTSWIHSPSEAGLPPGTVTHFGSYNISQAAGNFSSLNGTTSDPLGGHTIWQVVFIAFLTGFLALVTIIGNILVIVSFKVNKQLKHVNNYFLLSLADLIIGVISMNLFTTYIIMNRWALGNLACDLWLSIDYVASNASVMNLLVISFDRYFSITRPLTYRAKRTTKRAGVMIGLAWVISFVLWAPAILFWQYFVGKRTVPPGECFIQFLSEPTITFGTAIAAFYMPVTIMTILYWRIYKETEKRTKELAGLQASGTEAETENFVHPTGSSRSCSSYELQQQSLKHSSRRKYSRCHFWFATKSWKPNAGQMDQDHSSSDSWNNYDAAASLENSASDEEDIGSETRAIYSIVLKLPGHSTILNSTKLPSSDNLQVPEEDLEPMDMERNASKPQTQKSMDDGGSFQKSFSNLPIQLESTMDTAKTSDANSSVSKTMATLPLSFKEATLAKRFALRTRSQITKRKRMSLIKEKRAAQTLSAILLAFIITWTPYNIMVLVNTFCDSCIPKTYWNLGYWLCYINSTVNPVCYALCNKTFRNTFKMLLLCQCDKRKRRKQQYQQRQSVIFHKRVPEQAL
Sequence of Muscarinic acetylcholine receptor M3 (Rattus norvegicus, UniProt P08483) (P08483 whole entry): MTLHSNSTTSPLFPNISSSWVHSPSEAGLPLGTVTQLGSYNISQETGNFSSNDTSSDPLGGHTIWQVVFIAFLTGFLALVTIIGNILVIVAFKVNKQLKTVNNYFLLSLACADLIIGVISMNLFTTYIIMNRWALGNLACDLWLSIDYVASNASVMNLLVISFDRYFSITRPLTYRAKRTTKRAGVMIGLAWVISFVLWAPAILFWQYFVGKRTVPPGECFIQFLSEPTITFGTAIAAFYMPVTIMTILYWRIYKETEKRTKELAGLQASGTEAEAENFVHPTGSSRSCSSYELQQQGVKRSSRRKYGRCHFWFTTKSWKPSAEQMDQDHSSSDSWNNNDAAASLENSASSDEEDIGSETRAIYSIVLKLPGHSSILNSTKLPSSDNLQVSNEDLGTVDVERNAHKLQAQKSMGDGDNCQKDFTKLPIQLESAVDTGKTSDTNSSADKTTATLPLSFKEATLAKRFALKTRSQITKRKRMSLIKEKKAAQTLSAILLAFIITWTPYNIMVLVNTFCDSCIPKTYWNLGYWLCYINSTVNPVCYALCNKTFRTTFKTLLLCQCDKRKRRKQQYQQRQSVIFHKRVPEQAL

Structure (SMILES): CN(CCCCCCN)CCCCCCCCN(C)CCCCCCNCC(=O)N1c2ccccc2C(=O)Nc2cccnc21
- Ki [1]: 4.37 nM
- Ki [2]: 15.8 nM
- Kb [3]: 275 nM
- Ki [4]: 331 nM

Structure (SMILES): CN(CCCCCCCCN(C)CCCCCCN(CC(=O)N1c2ccccc2NC(=O)c2cccnc21)CC(=O)N1c2ccccc2NC(=O)c2cccnc21)CCCCCCNCC(=O)N1c2ccccc2NC(=O)c2cccnc21
- Ki [1]: 12.6 nM
- Ki [2]: 39.8 nM
- Kb [3]: 912 nM
- Ki [4]: 398 nM
- Ki [5]: 0.912 nM
- Kb [6]: 2.51 nM

Structure (SMILES): CN(CCCCCCCCN(C)CCCCCCNCC(=O)N1c2ccccc2NC(=O)c2cccnc21)CCCCCCNCC(=O)N1c2ccccc2NC(=O)c2cccnc21
- Ki [1]: 14.5 nM
- Ki [2]: 36.3 nM
- Kb [3]: 537 nM
- Ki [4]: 2570 nM
- Ki [5]: 20.9 nM
- Kb [6]: 5.25 nM

Structure (SMILES): CN(CCCCCCCCN(C)CCCCCCN(CC(=O)N1c2ccccc2NC(=O)c2cccnc21)CC(=O)N1c2ccccc2NC(=O)c2cccnc21)CCCCCCN(CC(=O)N1c2ccccc2NC(=O)c2cccnc21)CC(=O)N1c2ccccc2NC(=O)c2cccnc21
- Ki [1]: 25.1 nM
- Ki [2]: 158 nM
- Kb [3]: 1620 nM
- Ki [4]: 2510 nM

Structure (SMILES): CN(CCCCCCCCN(C)CCCCCCN(CC(=O)N1c2ccccc2NC(=O)c2ccccc21)CC(=O)N1c2ccccc2NC(=O)c2ccccc21)CCCCCCNCC(=O)N1c2ccccc2NC(=O)c2ccccc21
- Ki [1]: 0.955 nM
- Ki [2]: 41.7 nM
- Kb [3]: 44.7 nM
- Ki [4]: 110 nM
- Ki [5]: 0.437 nM
- Kb [6]: 0.2 nM

Structure (SMILES): CN(CCCCCCCCN(C)CCCCCCNCC(=O)N1c2ccccc2NC(=O)c2ccccc21)CCCCCCNCC(=O)N1c2ccccc2NC(=O)c2ccccc21
- Ki [1]: 14.8 nM
- Ki [2]: 2.82 nM
- Kb [3]: 112 nM
- Ki [4]: 115 nM

Structure (SMILES): CN(CCCCCCCCN(C)C(=O)CCCCCNCCCC(=O)N1c2ccccc2C(=O)Nc2cccnc21)C(=O)CCCCCN
- Kb [3]: 1.86 nM
- Kb [6]: 0.457 nM

Structure (SMILES): CN(CCCCCCN)CCCCCCCCN(C)CCCCCCNCCCC(=O)N1c2ccccc2C(=O)Nc2cccnc21
- Ki [1]: 0.501 nM
- Ki [2]: 1.45 nM
- Kb [3]: 4.79 nM
- Ki [4]: 3.02 nM

Structure (SMILES): CN(CCCCCCN)CCCCCCCCN(C)CCCCCCNCCC(=O)N1c2ccccc2C(=O)Nc2cccnc21
- Kb [3]: 17 nM
- Kb [6]: 2.69 nM

Structure (SMILES): CN(CCCCCCCCN(C)C(=O)CCCCCNCC(=O)N1c2ccccc2C(=O)Nc2cccnc21)C(=O)CCCCCNCC(=O)N1c2ccccc2C(=O)Nc2cccnc21
- Kb [3]: 72.4 nM
- Kb [6]: 0.501 nM

Structure (SMILES): CN(CCCCCCCCN(C)C(=O)CCCCCN(CC(=O)N1c2ccccc2C(=O)Nc2cccnc21)CC(=O)N1c2ccccc2C(=O)Nc2cccnc21)C(=O)CCCCCN
- Kb [3]: 7240 nM
- Kb [6]: 5620 nM

Structure (SMILES): CN(CCCCCCN)CCCCCCCCN(C)CCCCCCNCCCCC(=O)N1c2ccccc2C(=O)Nc2cccnc21
- Kb [3]: 19.5 nM
- Kb [6]: 0.977 nM

Structure (SMILES): CN(CCCCCCCCN(C)C(=O)CCCCCNCCCCC(=O)N1c2ccccc2C(=O)Nc2cccnc21)C(=O)CCCCCN
- Ki [1]: 63.1 nM
- Ki [2]: 63.1 nM
- Kb [3]: 13.8 nM
- Ki [4]: 70.8 nM

Structure (SMILES): CN(CCCCCCCCN(C)C(=O)CCCCCN(CC(=O)N1c2ccccc2C(=O)Nc2cccnc21)CC(=O)N1c2ccccc2C(=O)Nc2cccnc21)C(=O)CCCCCN(CC(=O)N1c2ccccc2C(=O)Nc2cccnc21)CC(=O)N1c2ccccc2C(=O)Nc2cccnc21
- Kb [3]: 2140 nM
- Kb [6]: 17.8 nM

Structure (SMILES): CN(CCCCCCCCN(C)C(=O)CCCCCNCCC(=O)N1c2ccccc2C(=O)Nc2cccnc21)C(=O)CCCCCN
- Kb [3]: 18.2 nM
- Kb [6]: 9.12 nM

Structure (SMILES): CN(CCCCCCCCN(C)C(=O)CCCCCNCC(=O)N1c2ccccc2C(=O)Nc2cccnc21)C(=O)CCCCCN
- Ki [1]: 316 nM
- Ki [2]: 20 nM
- Kb [3]: 437 nM
- Ki [4]: 158 nM
- Ki [5]: 44.7 nM
- Kb [6]: 9.77 nM

Structure (SMILES): CN(CCCCCCCCN(C)C(=O)CCCCCN(CC(=O)N1c2ccccc2C(=O)Nc2cccnc21)CC(=O)N1c2ccccc2C(=O)Nc2cccnc21)C(=O)CCCCCNCC(=O)N1c2ccccc2C(=O)Nc2cccnc21
- Ki [1]: 50.1 nM
- Ki [2]: 158 nM
- Kb [3]: 550 nM
- Ki [4]: 5750 nM

Structure (SMILES): COc1ccccc1CNCCCCCCNCCCCCCCCNCCCCCCNCc1ccccc1OC [METHOCTRAMINE]
- Ki [2]: 32.4 nM
- Kb [3]: 363 nM
- Ki [4]: 955 nM

Structure (SMILES): CN(CCCCCCCCN(C)CCCCCCN(CC(=O)N1c2ccccc2C(=O)Nc2cccnc21)CC(=O)N1c2ccccc2C(=O)Nc2cccnc21)CCCCCCNCC(=O)N1c2ccccc2C(=O)Nc2cccnc21 [TRIPITRAMINE]
- Ki [1]: 3.55 nM
- Ki [2]: 11.5 nM
- Ki [4]: 148 nM
